Laboratory results reported in ChEMBL document CHEMBL5058577, “EUbOPEN Chemogenomics Library 2 (Multiplex)” (2022).

System: U2OS
Test: Multiplex assay against U2OS
Type: toxicity, cell-based
Conditions: human
In short: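 Values for tubulin, mitochondrial-mass and membrane-permeability phenotypes are per cents of cells with healthy nuclei. These cells were identified by CellPathfinder machine-learning gating of live cells that had been stained at seeding with Hoechst33342, BioTracker Green Microtubule Cytoskeleton Dye, MitoTracker Red and Annexin V Alexa Fluor 680 and imaged on a CQ1 microscope at 37°C and 5% CO2 after compound addition. The gating first set Hoechst high-intensity objects apart from normal cells, then split normal cells into healthy, pyknosed or fragmented nuclei, and pyknosed cells into mitotic or apoptotic.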

[1] = 12 h, 1 µM, compound concentration 1 uM, replicate 1
[2] = 12 h, 1 µM, compound concentration 1 uM, replicate 2
[3] = 12 h, 10 µM, compound concentration 10 uM, replicate 1
[4] = 12 h, 10 µM, compound concentration 10 uM, replicate 2
[5] = 24 h, 1 µM, compound concentration 1 uM, replicate 1
[6] = 24 h, 1 µM, compound concentration 1 uM, replicate 2
[7] = 24 h, 10 µM, compound concentration 10 uM, replicate 1
[8] = 24 h, 10 µM, compound concentration 10 uM, replicate 2
[9] = 48 h, 1 µM, compound concentration 1 uM, replicate 1
[10] = 48 h, 1 µM, compound concentration 1 uM, replicate 2
[11] = 48 h, 10 µM, compound concentration 10 uM, replicate 1
[12] = 48 h, 10 µM, compound concentration 10 uM, replicate 2

CC(=O)Nc1cccc2c1c(Sc1ccc(Cl)cc1)c(C)n2CC(=O)O [AZD1981]
Population Apoptotic (%) [1]: 68%
Population Fragmented Nuclei (%) [1]: 24%
Population Healthy Nuclei (%) [1]: 68%
Population Hoechst High Intensity Objects (%) [1]: 3%
Population Membrane Permeable-Phenotype (%) [1]: 3%
Population Mitochondria Different-Phenotype (%) [1]: 0%
Population Mitotic Cells (%) [1]: 31%
Population Normal (%) [1]: 96%
Population Pyknosed Nuclei (%) [1]: 6%
Population Tubulin-Different-Phenotype (%) [1]: 2%
Total Cell Count [1]: 253
Population Apoptotic (%) [2]: 83%
Population Fragmented Nuclei (%) [2]: 16%
Population Healthy Nuclei (%) [2]: 76%
Population Hoechst High Intensity Objects (%) [2]: 1%
Population Membrane Permeable-Phenotype (%) [2]: 6%
Population Mitochondria Different-Phenotype (%) [2]: 1%
Population Mitotic Cells (%) [2]: 16%
Population Normal (%) [2]: 98%
Population Pyknosed Nuclei (%) [2]: 7%
Population Tubulin-Different-Phenotype (%) [2]: 3%
Total Cell Count [2]: 82
Population Apoptotic (%) [3]: 83%
Population Fragmented Nuclei (%) [3]: 25%
Population Healthy Nuclei (%) [3]: 66%
Population Hoechst High Intensity Objects (%) [3]: 2%
Population Membrane Permeable-Phenotype (%) [3]: 8%
Population Mitochondria Different-Phenotype (%) [3]: 0%
Population Mitotic Cells (%) [3]: 16%
Population Normal (%) [3]: 97%
Population Pyknosed Nuclei (%) [3]: 7%
Population Tubulin-Different-Phenotype (%) [3]: 1%
Total Cell Count [3]: 231
Population Apoptotic (%) [4]: 80%
Population Fragmented Nuclei (%) [4]: 19%
Population Healthy Nuclei (%) [4]: 76%
Population Hoechst High Intensity Objects (%) [4]: 3%
Population Membrane Permeable-Phenotype (%) [4]: 10%
Population Mitochondria Different-Phenotype (%) [4]: 3%
Population Mitotic Cells (%) [4]: 20%
Population Normal (%) [4]: 96%
Population Pyknosed Nuclei (%) [4]: 4%
Population Tubulin-Different-Phenotype (%) [4]: 5%
Total Cell Count [4]: 122
Population Apoptotic (%) [5]: 91%
Population Fragmented Nuclei (%) [5]: 25%
Population Healthy Nuclei (%) [5]: 66%
Population Hoechst High Intensity Objects (%) [5]: 2%
Population Membrane Permeable-Phenotype (%) [5]: 5%
Population Mitochondria Different-Phenotype (%) [5]: 1%
Population Mitotic Cells (%) [5]: 8%
Population Normal (%) [5]: 97%
Population Pyknosed Nuclei (%) [5]: 8%
Population Tubulin-Different-Phenotype (%) [5]: 3%
Total Cell Count [5]: 289
Population Apoptotic (%) [6]: 50%
Population Fragmented Nuclei (%) [6]: 16%
Population Healthy Nuclei (%) [6]: 82%
Population Hoechst High Intensity Objects (%) [6]: 0%
Population Membrane Permeable-Phenotype (%) [6]: 4%
Population Mitochondria Different-Phenotype (%) [6]: 3%
Population Mitotic Cells (%) [6]: 50%
Population Normal (%) [6]: 100%
Population Pyknosed Nuclei (%) [6]: 1%
Population Tubulin-Different-Phenotype (%) [6]: 0%
Total Cell Count [6]: 106
Population Apoptotic (%) [7]: 88%
Population Fragmented Nuclei (%) [7]: 23%
Population Healthy Nuclei (%) [7]: 66%
Population Hoechst High Intensity Objects (%) [7]: 0%
Population Membrane Permeable-Phenotype (%) [7]: 6%
Population Mitochondria Different-Phenotype (%) [7]: 2%
Population Mitotic Cells (%) [7]: 11%
Population Normal (%) [7]: 99%
Population Pyknosed Nuclei (%) [7]: 9%
Population Tubulin-Different-Phenotype (%) [7]: 2%
Total Cell Count [7]: 266
Population Apoptotic (%) [8]: 100%
Population Fragmented Nuclei (%) [8]: 14%
Population Healthy Nuclei (%) [8]: 77%
Population Membrane Permeable-Phenotype (%) [8]: 3%
Population Mitochondria Different-Phenotype (%) [8]: 4%
Population Mitotic Cells (%) [8]: 0%
Population Pyknosed Nuclei (%) [8]: 8%
Population Tubulin-Different-Phenotype (%) [8]: 0%
Total Cell Count [8]: 125
Population Apoptotic (%) [9]: 91%
Population Fragmented Nuclei (%) [9]: 16%
Population Healthy Nuclei (%) [9]: 74%
Population Hoechst High Intensity Objects (%) [9]: 1%
Population Membrane Permeable-Phenotype (%) [9]: 6%
Population Mitochondria Different-Phenotype (%) [9]: 2%
Population Mitotic Cells (%) [9]: 8%
Population Normal (%) [9]: 98%
Population Pyknosed Nuclei (%) [9]: 9%
Population Tubulin-Different-Phenotype (%) [9]: 4%
Total Cell Count [9]: 375
Population Apoptotic (%) [10]: 81%
Population Fragmented Nuclei (%) [10]: 9%
Population Healthy Nuclei (%) [10]: 82%
Population Hoechst High Intensity Objects (%) [10]: 3%
Population Mitochondria Different-Phenotype (%) [10]: 0%
Population Mitotic Cells (%) [10]: 18%
Population Normal (%) [10]: 96%
Population Pyknosed Nuclei (%) [10]: 7%
Population Tubulin-Different-Phenotype (%) [10]: 1%
Total Cell Count [10]: 144
Population Apoptotic (%) [11]: 100%
Population Fragmented Nuclei (%) [11]: 18%
Population Healthy Nuclei (%) [11]: 75%
Population Hoechst High Intensity Objects (%) [11]: 2%
Population Membrane Permeable-Phenotype (%) [11]: 7%
Population Mitochondria Different-Phenotype (%) [11]: 2%
Population Mitotic Cells (%) [11]: 0%
Population Normal (%) [11]: 97%
Population Pyknosed Nuclei (%) [11]: 5%
Population Tubulin-Different-Phenotype (%) [11]: 4%
Total Cell Count [11]: 366
Population Apoptotic (%) [12]: 85%
Population Fragmented Nuclei (%) [12]: 14%
Population Healthy Nuclei (%) [12]: 73%
Population Hoechst High Intensity Objects (%) [12]: 1%
Population Mitochondria Different-Phenotype (%) [12]: 4%
Population Mitotic Cells (%) [12]: 15%
Population Normal (%) [12]: 98%
Population Pyknosed Nuclei (%) [12]: 11%
Total Cell Count [12]: 171
